In ChEMBL document CHEMBL3046412, “Ring substituted 3-phenyl-1-(2-pyrazinyl)-2-propen-1-ones as potential photosynthesis-inhibiting, antifungal and antimycobacterial agents” (Farmaco, 2002) one finds inhibition, MIC80 and IC50 data, which are given here for 21 molecules.

Values after ≈ are worked out from the molar mass of the structure shown. Bounds are passed on as bounds.

The subject of assay [1] is Mycobacterium tuberculosis. Briefly: Antimycobacterial activity against Mycobacterium tuberculosis H37Rv ATCC 27294 at 12.5 ug/ml by microplate alamar blue assay relative to control. Format: functional.
Assay [2] has as its system Trichophyton mentagrophytes. Nature of the assay: Antifungal activity against Trichophyton mentagrophytes 445 after 72 hr by microdilution broth method. In kind it is functional. As to conditions: Trichophyton mentagrophytes, 445, 72 h. In outline: (§1)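 Broth microdilution in RPMI 1640 buffered to pH 7.0 with 0.165 M MOPS; compounds in DMSO, with compound-free controls. Strain subcultured and kept on Sabouraud dextrose agar at 4 °C. Conidia were suspended in sterile 0.85% saline, counted in a Bürker chamber to 1.0–5.0×10⁵ cfu ml⁻¹ stock, and diluted 1:20 in medium. Static incubation at 35 °C. MIC is 80% growth inhibition versus control.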

The test system of assay [3] is Trichophyton mentagrophytes. Nature of the assay: Antifungal activity against Trichophyton mentagrophytes 445 after 120 hr by microdilution broth method. Format: functional. As to conditions: Trichophyton mentagrophytes, 445, 120 h. In outline:
as §1

For assay [4], the system named is Chlorella vulgaris. Briefly: Inhibition of photosynthesis in Chlorella vulgaris chloroplast assessed as reduction of oxygen evolution rate after 4 hr by spectrophotometric analysis. In kind it is functional.
Assay [5] deals with Chlorella vulgaris. Nature of the assay: Inhibition of photosynthesis in Chlorella vulgaris assessed as reduction of chlorophyll production at 0.1 mM/l after 7 days by spectrophotometric analysis. Format: functional. Conditions: 168 h. In outline: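 Statically cultured Chlorella vulgaris suspensions were exposed to 0.1 mmol l⁻¹ compound, with 1% solvent in samples and control. After 7 days, chlorophyll was extracted into N,N-dimethylformamide and quantified spectrophotometrically.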

Assay [6] has as its system Spinacia oleracea. Briefly: Inhibition of photosynthesis in Spinacia oleracea (spinach) chloroplast assessed as reduction of oxygen evolution rate after 4 hr by spectrophotometric analysis. In kind it is functional. In outline:
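Oxygen evolution rate was measured in spinach chloroplasts at 30 mg l⁻¹, read spectrophotometrically with 2,6-dichlorophenol–indophenol as electron acceptor.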

Assay [7] relates to Candida tropicalis. Briefly: Antifungal activity against Candida tropicalis 156 after 24 hr by microdilution broth method. Format: functional. As to conditions: Candida tropicalis, 156, 24 h. In outline: (§2)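 Broth microdilution in RPMI 1640 buffered to pH 7.0 with 0.165 M MOPS; compounds dissolved in DMSO; drug-free controls included. Strains were kept on Sabouraud dextrose agar at 4 °C and passaged onto SDA before testing. Yeasts, conidia or sporangiospores were suspended in 0.85% saline to a stock of 1.0–5.0×10⁵ cfu ml⁻¹, then diluted 1:20 in medium. Plates were incubated statically at 35 °C.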

Assay [8] concerns Candida albicans. Briefly: Antifungal activity against Candida albicans ATCC 44859 after 48 hr by microdilution broth method. Format: functional. Conditions: ATCC 44859, 48 h. In outline:
as §2

Assay [9] has as its system Candida albicans. Nature of the assay: Antifungal activity against Candida albicans ATCC 44859 after 24 hr by microdilution broth method. Format: functional. Conditions: ATCC 44859, 24 h. In outline: as §2
Assay [10] relates to Lichtheimia corymbifera. Nature of the assay: Antifungal activity against Lichtheimia corymbifera 272 after 48 hr by microdilution broth method. In kind it is functional. Conditions: Lichtheimia corymbifera, 272, 48 h. In outline: as §2
Assay [11] deals with Lichtheimia corymbifera. Briefly: Antifungal activity against Lichtheimia corymbifera 272 after 24 hr by microdilution broth method. Conditions: Lichtheimia corymbifera, 272, 24 h. In kind it is functional. In outline:
as §2

For assay [12], the system named is Aspergillus fumigatus. Briefly: Antifungal activity against Aspergillus fumigatus 231 after 24 hr by microdilution broth method. Format: functional. As to conditions: Aspergillus fumigatus, 231, 24 h. In outline: as §2
For assay [13], the system named is Aspergillus fumigatus. Nature of the assay: Antifungal activity against Aspergillus fumigatus 231 after 48 hr by microdilution broth method. In kind it is functional. As to conditions: Aspergillus fumigatus, 231, 48 h. In outline: as §2
In assay [14] the test system is Trichosporon beigelii. Briefly: Antifungal activity against Trichosporon beigelii 1188 after 48 hr by microdilution broth method. Format: functional. As to conditions: Trichosporon beigelii, 1188, 48 h. In outline: as §2
Assay [15] deals with Nakaseomyces glabratus. Nature of the assay: Antifungal activity against Candida glabrata 20/I after 48 hr by microdilution broth method. In kind it is functional. In outline:
as §2

Assay [16] deals with Trichosporon beigelii. Briefly: Antifungal activity against Trichosporon beigelii 1188 after 24 hr by microdilution broth method. In kind it is functional. Conditions: Trichosporon beigelii, 1188, 24 h. In outline:
as §2

In assay [17] the test system is Nakaseomyces glabratus. Nature of the assay: Antifungal activity against Candida glabrata 20/I after 24 hr by microdilution broth method. In kind it is functional. In outline:
as §2

Assay [18] concerns Pichia kudriavzevii. Nature of the assay: Antifungal activity against Pichia kudriavzevii E 28 after 24 hr by microdilution broth method. In kind it is functional. As to conditions: E 28, 24 h. In outline:
as §2

For assay [19], the system named is Pichia kudriavzevii. Nature of the assay: Antifungal activity against Pichia kudriavzevii E 28 after 48 hr by microdilution broth method. Format: functional. Conditions: E 28, 48 h. In outline:
as §2

Assay [20] concerns Candida tropicalis. Nature of the assay: Antifungal activity against Candida tropicalis 156 after 48 hr by microdilution broth method. Conditions: Candida tropicalis, 156, 48 h. In kind it is functional. In outline:
as §2

The molecule `O=C(/C=C/c1ccc(O)cc1)c1cnccn1` showed an inhibition at 12.5 µg/mL in [1] of 42%. Besides, the values for the MIC80 in assay [2] and in assay [3] were 62.5 µM (≈ 14.1 µg/mL) and 125 µM (≈ 28.3 µg/mL), respectively.

As to `CC(C)Cc1cnc(C(=O)/C=C/c2ccc(O)cc2)cn1`, in assay [1], testing at 12.5 µg/mL gave an inhibition of 63%. Further, the MIC80 in [2] and in [3] was greater than 500 µM each time. For the same molecule, the half-maximal inhibitory concentration (IC50) in [4] is 232 µM; in assay [6], 235 µM. The inhibition at 100 µM in [5] was 35%.

Turning to `CCCCc1cnc(C(=O)/C=C/c2ccc(O)cc2)cn1`, in assay [1], the inhibition at 12.5 µg/mL is 51%. Also, the MIC80 in assay [2] came to 31.2 µM (≈ 8.82 µg/mL); in assay [3], 62.5 µM (≈ 17.6 µg/mL). In addition, the values for the IC50 in assay [4] and in [6] were 265 µM and 306 µM, respectively. In addition, the inhibition at 100 µM in [5] was 10%.

On to `CCCc1cnc(C(=O)/C=C/c2ccc(O)cc2)cn1`, for which the inhibition at 12.5 µg/mL in [1] was found to be 35%. Moreover, the MIC80 in assay [2] was determined as 31.2 µM (≈ 8.38 µg/mL); in [3], 62.5 µM (≈ 16.8 µg/mL). Further, the IC50 in assay [4] was found to be 514 µM; in [6], 399 µM. Further, the inhibition at 100 µM in assay [5] was found to be 12%.

In turn, `CN(C)c1ccc(/C=C/C(=O)c2cnccn2)cc1` displayed an inhibition at 12.5 µg/mL in assay [1] of 26%. In addition, the MIC80 in [2] and in assay [3] was greater than 62.5 µM in each case.

For the molecule `CC(C)Cc1cnc(C(=O)/C=C/c2ccc(N(C)C)cc2)cn1`, the inhibition at 12.5 µg/mL in [1] turned out to be 10%. Further, the MIC80 was 250 µM (≈ 77.4 µg/mL) in assay [2] and greater than 250 µM in assay [3].

As for `CCCCc1cnc(C(=O)/C=C/c2ccc(N(C)C)cc2)cn1`, in assay [1], at 12.5 µg/mL the inhibition was 0%. In addition, the MIC80 in assay [2] and in assay [3] was greater than 250 µM throughout.

In turn, `CCCc1cnc(C(=O)/C=C/c2ccc(N(C)C)cc2)cn1` registered an inhibition at 12.5 µg/mL in assay [1] of 8%. Also, the MIC80 in [2] and in assay [3] was greater than 250 µM each time.

For the molecule `CCCCCCCCSc1cc(C(N)=S)ccn1`, the half-inhibitory concentration (IC50) stood at 48 µM in assay [4] and 72 µM in assay [6]. Besides, the inhibition at 100 µM in assay [5] is 100%.

For the molecule `CC(C)(C)c1ncc(C(=O)Nc2cc(O)cc(Cl)c2)nc1Cl`, the values for the IC50 in assay [4] and in assay [6] were 99 µM and 105 µM, respectively.

On to `CC(C)(C)c1cnc(C(=O)Nc2cccc(O)c2)cn1`, for which the half-inhibitory concentration (IC50) is 329 µM in [4] and 478 µM in [6].

With `COc1cc(/C=C/C(=O)c2cnccn2)ccc1O`, the inhibition at 12.5 µg/mL in assay [1] came out at 35%. Besides, in assay [2], the MIC80 was found to be 125 µM (≈ 32 µg/mL).

Consider `COc1cc(/C=C/C(=O)c2cnc(CC(C)C)cn2)ccc1O`, for which, in assay [1], the inhibition at 12.5 µg/mL stood at 53%. The MIC80 in assay [2] came to 250 µM (≈ 78.1 µg/mL).

`CCCCc1cnc(C(=O)/C=C/c2ccc(O)c(OC)c2)cn1` displayed an inhibition at 12.5 µg/mL in assay [1] of 45%. The MIC80 in assay [2] is greater than 100 µM.

For `CCCc1cnc(C(=O)/C=C/c2ccc(O)c(OC)c2)cn1`, the inhibition at 12.5 µg/mL in assay [1] stood at 20%. Further, the MIC80 in assay [2] was greater than 125 µM.

For the molecule `O=C(/C=C/c1ccccc1O)c1cnccn1`, the MIC80 in assay [7] worked out at 125 µM (≈ 28.3 µg/mL); in [8], 62.5 µM (≈ 14.1 µg/mL); in [9], 62.5 µM (≈ 14.1 µg/mL); in [2], 15.6 µM (≈ 3.53 µg/mL); in assay [10] it was 250 µM (≈ 56.6 µg/mL); in [11], 125 µM (≈ 28.3 µg/mL). The MIC80 in assay [12] was determined as 125 µM (≈ 28.3 µg/mL); in assay [13] it was 250 µM (≈ 56.6 µg/mL); in [3], 31.2 µM (≈ 7.07 µg/mL); in [14], 250 µM (≈ 56.6 µg/mL); in assay [15] it was 250 µM (≈ 56.6 µg/mL); in assay [16] it was 125 µM (≈ 28.3 µg/mL). The MIC80 in [17] came out at 125 µM (≈ 28.3 µg/mL); in assay [18] it was 125 µM (≈ 28.3 µg/mL); in assay [19], 250 µM (≈ 56.6 µg/mL); in [20], 250 µM (≈ 56.6 µg/mL). The molecule also came in with an inhibition at 12.5 µg/mL in assay [1] of 55%.

In assay [1], `CC(C)Cc1cnc(C(=O)/C=C/c2ccccc2O)cn1` displayed an inhibition at 12.5 µg/mL of 20%. In assay [2], this molecule gave an MIC80 of 31.2 µM (≈ 8.82 µg/mL). The results for the half-inhibitory concentration (IC50) in assay [4] and in [6] were 63 µM and 144 µM, respectively. In addition, in assay [5], the inhibition at 100 µM was found to be 92%.

In turn, `CCCCc1cnc(C(=O)/C=C/c2ccccc2O)cn1` gave an inhibition at 12.5 µg/mL in [1] of 33%. Also, the MIC80 was 3.91 µM (≈ 1.1 µg/mL) in assay [2] and 15.6 µM (≈ 4.41 µg/mL) in [3]. Moreover, the half-inhibitory concentration (IC50) in assay [4] came to 147 µM; in assay [6], 184 µM. Besides, in assay [5], the inhibition at 100 µM was 89%.

With `CCCc1cnc(C(=O)/C=C/c2ccccc2O)cn1`, the inhibition at 12.5 µg/mL in assay [1] was 50%. Moreover, the MIC80 in assay [2] and in assay [3] was 7.81 µM (≈ 2.1 µg/mL) each time. The values for the IC50 in [4] and in assay [6] were 100 µM and 187 µM, respectively. In addition, in assay [5], the inhibition at 100 µM is 68%.

Consider `CC(=O)N1CCN(c2ccc(OCC3COC(Cn4ccnc4)(c4ccc(Cl)cc4Cl)O3)cc2)CC1` (centres undefined) [KETOCONAZOLE], for which the MIC80 in [7] is 3.91 µM (≈ 2.08 µg/mL); in assay [8], no more than 0.06 µM; in [9], no more than 0.06 µM; in [2], 0.24 µM (≈ 0.128 µg/mL); in assay [10] it was 15.6 µM (≈ 8.31 µg/mL); in assay [11], 15.6 µM (≈ 8.31 µg/mL). Further, the MIC80 is 7.81 µM (≈ 4.15 µg/mL) in assay [12]; 7.81 µM (≈ 4.15 µg/mL) in assay [13]; 1.95 µM (≈ 1.04 µg/mL) in [3]; no more than 0.06 µM in assay [14]; 1.95 µM (≈ 1.04 µg/mL) in assay [15]; no more than 0.06 µM in [16]. Also, the MIC80 was determined as 0.49 µM (≈ 0.26 µg/mL) in assay [17], 1.95 µM (≈ 1.04 µg/mL) in assay [18], 1.95 µM (≈ 1.04 µg/mL) in [19] and 7.81 µM (≈ 4.15 µg/mL) in assay [20].

For the molecule `NC(=O)c1cnccn1` [PYRAZINAMIDE], the inhibition at 12.5 µg/mL in [1] was determined as 100%.
